# Test results: PMC8040281 (EClinicalMedicine, 2021)
# Entries after “also recorded” stand apart in the source; their conditions may differ. Like-named read-outs stand apart in the source and are kept apart here.
# Experiments:
# [1] = First-in-human dose escalation: DLTs and MTD/RP2D; format: in vivo
# Procedure, shortened: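 Oral test compound once daily, starting at 60 mg/m2 (0.1 of preclinical non-severely toxic dose). Accelerated titration used 100% increments until ≥Grade 2 toxicity (alopecia excepted), then 3+3 with 25–50% steps. BSA-based dosing (actual dose −20 to +15% of calculated) later switched to flat doses to nearest 50 mg. Taxanes given IV. Toxicity graded by investigator per CTCAE v4.03.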
# [2] = format: in vivo, human
# [3] = 12-lead ECG and 24-hour Holter monitoring; format: in vivo, human; settings: ECG and Holter monitoring around first dose
# Procedure, shortened: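 Oral test compound given once daily, first two doses 3–7 days apart. 12-lead ECGs were part of safety assessments. 24-hour digital Holter monitoring was run around the first dose to detect QTc changes.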
# [4] = test system: metastatic or advanced solid malignant tumors; assay: Anti-tumor activity, RECIST 1.1, investigator assessed; format: in vivo, human
# Procedure, shortened: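 Investigator-assessed RECIST 1.1 response in patients with measurable disease. Oral test compound given once daily continuously, alone or ~2 h before IV paclitaxel at label or institutional dose and schedule. Time to progression is given as a median in weeks by tumor type and KRAS status.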
# clinical = settings: human, in vivo, po
# [5] = test system: NSCLC cell lines harboring KRAS mutations; settings: nonclinical studies; ref [15]; cited from earlier work
# [6] = TEAE, all dose levels, label TVB-2640 = monotherapy
# [7] = across all dose levels, label TVB-2640 = monotherapy
molecule,measurement,setting,value
Cc1nnc(-c2cc(C(=O)N3CCC(c4ccc(C#N)cc4)CC3)c(C)cc2C2CCC2)[nH]1 [TVB-2640],DLT: PPE syndrome,"[1]; Grade 3 with paclitaxel, label TVB-2640 = monotherapy",3 n
same,"DLTs, total number","[1]; all dose levels, label TVB-2640 = monotherapy",6
same,nature of DLTs,[1]; in vivo,reversible skin and ocular effects
same,DLTs at 200 mg flat dose,[1]; label TVB-2640 = monotherapy (N = 6),no DLTs observed
same,DLT: Grade 3 corneal edema,[1]; monotherapy,1 n
same,DLT: iritis,[1]; monotherapy,1 n
same,DLT: keratitis,[1]; monotherapy,1 n
same,patients with DLTs at 250 mg flat dose,"[1]; monotherapy, bilateral eye keratitis and PPE syndrome",2 of 6
same,flat dose equivalent of the MTD/RP2D,"[1]; monotherapy, depending on body surface area",150 to 200 mg
same,Any TEAE,"[2]; Any Grade, N = 76 monotherapy, N = 55 + paclitaxel",75 (98.7) n (%)
same,Blood and lymphatic system disorders,"[2]; TEAE, Any Grade",11 (14•5) n (%)
same,Eye disorders,"[2]; TEAE, Any Grade",38 (50.0) n (%)
same,Gastrointestinal disorders,"[2]; TEAE, Any Grade",52 (68.4) n (%)
same,Infections and infestations,"[2]; TEAE, Any Grade",36 (47.4) n (%)
same,Investigations,"[2]; TEAE, Any Grade",22 (28•9) n (%)
same,Metabolism and nutrition system disorders,"[2]; TEAE, Any Grade",31 (40•8) n (%)
same,Musculoskeletal and connective tissue disorders,"[2]; TEAE, Any Grade",20 (26•3) n (%)
same,Nervous system disorders,"[2]; TEAE, Any Grade",27 (35•5) n (%)
same,"Respiratory, thoracic, and mediastinal disorders","[2]; TEAE, Any Grade",34 (44•7) n (%)
same,Skin and subcutaneous tissue disorders,"[2]; TEAE, Any Grade",63 (82.9) n (%)
same,"PPE syndrome, incidence",[2]; [6],46%
same,"alopecia, incidence",[2]; [6],61%
same,"fatigue, incidence",[2]; [6],37%
same,"decreased appetite, incidence","[2]; TEAE, monotherapy",26%
same,"dry eye, incidence","[2]; TEAE, monotherapy",17%
same,"dry skin, incidence","[2]; TEAE, monotherapy",22%
same,"lacrimation increased, incidence","[2]; TEAE, monotherapy",13%
same,"rash, incidence","[2]; TEAE, monotherapy",11%
same,"skin exfoliation, incidence","[2]; TEAE, monotherapy",12%
same,Blood and lymphatic system disorders,"[2]; TEAE, ≥Grade 3",3 (3•9) n (%)
same,Eye disorders,"[2]; TEAE, ≥Grade 3",3 (3.9) n (%)
same,Gastrointestinal disorders,"[2]; TEAE, ≥Grade 3",3 (3.9) n (%)
same,Infections and infestations,"[2]; TEAE, ≥Grade 3",5 (6.6) n (%)
same,Investigations,"[2]; TEAE, ≥Grade 3",6 (7•9) n (%)
same,Metabolism and nutrition system disorders,"[2]; TEAE, ≥Grade 3",5 (6•6) n (%)
same,Musculoskeletal and connective tissue disorders,"[2]; TEAE, ≥Grade 3",3 (3•9) n (%)
same,Nervous system disorders,"[2]; TEAE, ≥Grade 3",1 (1•3) n (%)
same,"Respiratory, thoracic, and mediastinal disorders","[2]; TEAE, ≥Grade 3",2 (2•6) n (%)
same,Skin and subcutaneous tissue disorders,"[2]; TEAE, ≥Grade 3",8 (10.5) n (%)
same,"adverse events resulting in dose reduction, patients",[2]; [7],28%
same,"adverse events resulting in treatment discontinuation, patients",[2]; [7],22%
same,>Grade 2 skin or eye toxicities at the MTD,"[2]; human, in vivo",no >Grade 2 skin or eye toxicities were observed
same,patients with serious pneumonitis,[2]; label TVB-2640 = monotherapy,not observed
same,Any ≥Grade 3 TEAE,"[2]; ≥Grade 3, N = 76 monotherapy, N = 55 + paclitaxel",44 (57.9) n (%)
same,QTc prolonging effect,[3],no clinically relevant QTc prolonging effect; also recorded: no significant gastrointestinal or serum chemistry toxicities or evidence of QTc prolongation; also recorded: no evidence of QTc prolongation
same,PR rate (confirmed) / best response of CR or PR,"[4]; 6/53 evaluable patients with paclitaxel, label TVB-2640 = monotherapy",no patient treated with monotherapy had a complete or partial response; also recorded: No patient had a best response of complete response (CR) or partial response (PR)
same,"time to progression (TTP), NSCLC KRAS^WT disease","[4]; median, N = 6 monotherapy, label TVB-2640 = monotherapy",5 weeks
same,"time to progression (TTP), NSCLC KRAS^MUT disease","[4]; median, N = 11 monotherapy, label TVB-2640 = monotherapy",22 weeks
same,patients who experienced SD,"[4]; monotherapy, 29/69 evaluable patients",42%
same,Tmax,clinical,~4 h
same,half-life,clinical,10 to 13 h
TVB-3166,sensitivity of KRAS^MUT versus KRAS^WT NSCLC cell lines to killing,[5],more sensitive to killing with FASN inhibition than KRAS wild-type (KRAS^WT) lines
